Tn7 DDE FP: inhibitors of Tn7 peptide binding to human fibrin DD(E); P02675; FP displacement of FITC-Tn7 peptide from fibrin DD(E); 0% = median of compound wells per plate; inhibition, % at 8.3 µM; actives 0.13% (n = 370,000); AID 720508;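 active = inhibition above the mean of compounds falling within the control limits plus 3 SD of them, cut at about 14% in these data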;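 also: 0% = plate median of compound wells and 100% = 10 µM Aha-Tn7 peptide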
Target sequence (P02675 whole entry, looked up): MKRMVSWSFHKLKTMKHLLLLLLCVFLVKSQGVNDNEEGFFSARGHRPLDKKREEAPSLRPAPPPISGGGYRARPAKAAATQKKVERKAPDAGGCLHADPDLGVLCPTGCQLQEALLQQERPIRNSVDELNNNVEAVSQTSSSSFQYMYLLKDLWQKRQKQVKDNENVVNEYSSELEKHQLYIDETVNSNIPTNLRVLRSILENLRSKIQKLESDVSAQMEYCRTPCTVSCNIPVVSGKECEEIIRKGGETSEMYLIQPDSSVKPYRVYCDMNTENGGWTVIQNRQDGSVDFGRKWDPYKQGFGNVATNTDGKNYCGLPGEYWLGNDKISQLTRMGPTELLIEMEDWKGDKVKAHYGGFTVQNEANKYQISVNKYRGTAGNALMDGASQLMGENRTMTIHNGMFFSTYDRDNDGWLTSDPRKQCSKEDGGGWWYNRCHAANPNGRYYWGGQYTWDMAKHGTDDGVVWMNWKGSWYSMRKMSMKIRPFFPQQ
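Test system: human clot-derived fibrin DD(E) complex / Quantity: 2 µM final DD(E) protein / Incubation: 10 min plus 3 h, room temperature / Measured by: fluorescence polarization / Benchmarks: high control of 10 µM Aha-Tn7 peptide / Replicates: singlicate testing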
CAL PDZ FP-1: CAL PDZ (human) peptide binding inhibition; Q9HD26; purified CAL PDZ, TMR-peptide fluorescence polarization, 1 h; inhibition, % at 24.9 µM; actives 0.92% (n = 300,000);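 active = mean inhibition of at least 30% with at least half of replicates also reaching 30%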;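 also: 0% = DMSO neutral control and 100% = excess unlabeled competitor peptide PRC23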
DDE Tn6 FP inh: inhibitors of Tn6 peptide binding to human fibrin DD(E); Fibrin DD(E) TRITC-Tn6 fluorescence polarization displacement; AID 720509; inhibition, % at 8.3 µM; P02675; actives 0.21% (n = 370,000);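 active = inhibition above a per-campaign cutoff: mean of compounds within control limits plus 3 SD, cut at about 15% in these data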;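 also: 0% = median of all compound wells on the plate and 100% = blocking peptide control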
CAL PDZ FP-2: inhibitors of human CAL PDZ peptide binding | Q9HD26 | actives 0.02% (n = 330,000) | purified CAL PDZ, TMR-peptide fluorescence polarization, 1 h | inhibition, % at 20 µM;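 active = highest replicate inhibition of at least 40%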;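 also: plate controls were DMSO neutral control wells for no effect and unlabeled competitor peptide control wells for full effect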
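Material: tagged CAL PDZ protein CerCALP, purified; buffer or medium: sodium phosphate/NaCl buffer pH 7.4 with TCEP, IgG, Thesit; also added: fluorescent TMR peptide probe; schedule: 1 h incubation at room temperature before polarization reading; technique: fluorescence polarization from S- and P-plane intensities, G-factor corrected; control set: unlabelled peptide and DMSO controls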
Arrestin-AP2 inh: blocks beta-arrestin peptide binding to AP2 adaptin; FITC-arrestin peptide / GST-AP2 beads, flow cytometry; AP2 beta2 appendage carries R879A mutation; inhibition, % at 10 µM; actives 0.31% (n = 340,000); AID 504490;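 active = inhibition above a set limit, near 3 SD of compounds lacking own fluorescence, cut at about 54% in these data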;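 also: plate controls were DMSO wells for no effect and 5 µM unlabelled arrestin peptide for full effect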
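test system = AP2 appendage R879A on GSH beads | buffer or medium = PBS plus Tween 20 (0.05%) and BSA (0.1%) | incubation = 12 min plus 1 h, RT | detection = bead flow cytometry, FITC channel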
* = called active by the depositor; . = no result shown; + = active, no number. Rows were chosen to be rich in hits. Some 1.4% of all compounds tested hit in one or more screens of this group.

SMILES	Tn7 DDE FP	CAL PDZ FP-1	DDE Tn6 FP inh	CAL PDZ FP-2	Arrestin-AP2 inh
CCOC(=O)N1CCN(C(=O)c2sc3nc(-c4ccc(F)cc4)cn3c2C)CC1	-9.3	-1.0	-3.3	-0.6	-6.8
Cc1ccccc1SCC(=O)NCC(c1ccc(F)cc1)N1CCOCC1 (stereo not given)	-5.1	53.4*	-1.1	-0.6	-6.3
CC(C)(C)NC(=O)C(c1cccnc1)N(C(=O)c1csnn1)c1ccccc1 (stereo not given)	-8.0	.	4.6	-0.7	0.2
COC(=O)C[C@H]1CC[C@@H]2[C@@H](COc3ccc(NC(=O)C4CCCCC4)cc3C(=O)N2C)O1	-1.9	.	-7.5	.	.
COCc1cccc(-c2cc(C(=O)OC)c3n(c2=O)CCC3)c1	0.1	.	-1.8	.	.
Cc1cccc(NC(=O)CCS(=O)(=O)c2ccccc2)c1C	1.0	.	3.7	.	.
C=CCN(C(=O)c1csnn1)C(C(=O)NCc1ccccc1)c1c(F)cccc1Cl (stereo not given)	7.6	41.3*	11.7	-0.4	11.8
CCOC(=O)NC(=O)COC(=O)CCCSc1nc2ccccc2s1	-4.0	-1.1	5.6	70.9*	-3.1
CC(NC(=O)c1ccc(Br)o1)c1ccc(-n2ccnc2)cc1 (stereo not given)	-6.2	35.4*	0.0	-0.6	10.7
O=C1NC(=O)/C(=C\c2cn(Cc3ccccc3F)c3ccccc23)N1	0.6	59.1*	2.4	-0.2	-9.0
COc1cccc(C(=O)COC(=O)c2ccc(NC(C)=O)cc2)c1	4.3	52.7*	3.2	-0.6	-8.7
CCc1nn(CC(=O)N(C)C2CCCCC2)c(=O)c2cc3cc(C)ccc3n12	-0.1	104.1*	-4.2	-0.4	-2.5
CCCCCCn1cc(C(=O)O)c(=O)c2cc(F)c(N3CCN(C)CC3)cc21	.	30.4*	.	-1.3	23.8
CCn1ccnc1CN1CCc2c([nH]c3ccccc23)C1C(C)(C)C (stereo not given)	8.0	79.7*	0.8	-0.8	-14.1
CCN(C(=O)[C@@H](C)[C@@H](O)c1ccc(C(C)=O)cc1)c1ccccc1	-0.4	.	-1.7	.	.
O=C(COC(=O)/C=C/c1ccc(Cl)c(Cl)c1)NC1CCS(=O)(=O)C1 (stereo not given)	-1.8	64.1*	1.7	-0.5	-10.3
O=S(=O)(c1ccccc1)N1CCN(C(=S)Nc2ccc(Br)cc2)CC1	0.0	-1.8	-2.9	-3.3	-1.8
O=S(=O)(c1ccc(F)cc1)N1CCN=C1SCc1cccnc1	-3.0	5.3	7.6	-0.3	-7.6
C(=C\c1ccccc1)/CSc1nnc(Cc2cccs2)n1-c1ccccc1	1.6	.	-2.5	.	.
O=C1C=CC(c2ccccc2)(c2ccccc2)CC1	-1.1	38.0*	4.9	0.4	1.6
CC(C)(C)N(Cc1ccccc1)C(=O)COC(=O)c1ccc(S(=O)(=O)N2CCOCC2)cc1	4.3	39.1*	-8.2	-0.4	4.5
O=C1NC2(CCCCCC2)N=C1c1ccc(F)cc1	2.8	66.1*	2.5	0.2	-10.4
COc1cccc(CNC(=O)CN2CCCc3ccccc32)c1OC	3.8	.	10.5	.	.
O=C(NCCN1CCN(C(=O)c2ccccc2Cl)CC1)C(=O)NCc1ccccc1	3.2	48.0*	5.1	-0.7	-2.2
O=C(CSc1nnc(CNC(=O)c2ccccc2F)o1)NC1CCCC1	2.9	36.9*	1.0	-0.4	-13.2
O=c1[nH]c(=S)[nH]c2nc(-c3ccccc3)cnc12	-2.2	-4.8	0.5	-4.0	3.2
CC(=O)Nc1ccc(NC2=CC(=O)c3ccccc3C2=O)cc1	-6.8	-4.5	2.2	-0.1	21.9
COc1ccc(-c2cc(-c3nnc4sc(-c5cccs5)nn34)[nH]n2)cc1	-5.4	.	1.2	.	.
CCc1ccc(N2C(=O)CC(N3CCN(Cc4ccc5c(c4)OCO5)CC3)C2=O)cc1 (stereo not given)	1.3	84.7*	5.2	-1.1	-4.1
CN(Cc1ccccc1)C(=O)OCc1cn(Cc2c(F)cccc2F)nn1	5.6	.	4.3	.	.

Screens: PubChem BioAssay, several laboratories
